S1P3 ag: agonists of human S1P3 receptor; Q99500; S1P3 NFAT-BLA reporter cells, agonism, FRET ratio; relative to 1 µM S1P, basal subtracted; activation, % at 4.5 µM; 60,000 compounds, 0.1% hits; AID 373;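 active = activation above the screen-wide mean plus 3 SD, cut at about 4.5% in these data, passing the limit was not always enough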
Target sequence (Q99500 whole entry, looked up): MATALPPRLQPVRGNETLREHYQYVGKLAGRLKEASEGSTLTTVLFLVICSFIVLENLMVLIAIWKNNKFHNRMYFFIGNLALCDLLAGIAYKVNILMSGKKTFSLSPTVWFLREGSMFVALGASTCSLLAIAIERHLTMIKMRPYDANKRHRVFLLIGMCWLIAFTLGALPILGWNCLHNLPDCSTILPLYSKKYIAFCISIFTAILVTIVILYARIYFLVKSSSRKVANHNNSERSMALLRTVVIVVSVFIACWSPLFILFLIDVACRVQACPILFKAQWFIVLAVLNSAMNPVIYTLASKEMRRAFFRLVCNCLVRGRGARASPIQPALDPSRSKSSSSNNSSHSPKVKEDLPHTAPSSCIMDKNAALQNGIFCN
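Assay system: CHO cells stably expressing human S1P3, Gα16 and NFAT-β-lactamase reporter. Timing: overnight plating, 4 h compound 37 °C, 2 h substrate RT. Signal: β-lactamase FRET emission ratio 460/535 nm. Measure: percent activation versus median 1 µM S1P response, basal-subtracted, per plate. Repeats: primary screen single test, confirmation screen in triplicate.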
HTR1E antagonist: blocks the human 5-HT1E serotonin receptor | inhibition, % at 6 µM | P28566 | 65,000 compounds, 0.99% hits | AID 571 | CHO 5-HT1E Ga15 NFAT-bla reporter, FRET, antagonist;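 active = inhibition above a set limit, the mean inhibition across every tested compound plus 3 SD, cut at about 29% in these data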;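 note: signal is the 460 over 535 nm emission ratio of beta-lactamase substrate; 0% = agonist plus DMSO wells and 100% = wells without agonist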
HTR1A agonist: agonists of human 5-HT1a serotonin receptor; AID 567; 65,000 compounds, 0.56% hits; CHO 5-HT1a Ga15 NFAT-bla reporter, FRET ratio; 0% basal, 100% maximal reference agonist; P08908; activation, % at 10 µM;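 active = activation above the screen-wide mean activation plus 3 SD, cut at about 19% in these data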;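 note: 0% = DMSO wells and 100% = 5-CT at EC100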
S1P1 ag pot: S1P1 (human) agonism or agonism potentiation | P21453 | S1P1 CRE-bla cells, forskolin, beta-lactamase FRET, potentiator mode; S1P1 agonist co-added at EC20, 2 nM; 100% = saturating reference agonist, 0% = basal | activation, % at 9.5 µM | 56,000 compounds, 0.57% hits | AID 449;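 active = activation above a cutoff set at the mean activation of all tested compounds plus 3 SD, cut at about 54% in these data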;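 note: forskolin at 4 µM as EC80 and the EC20 agonist is SEW2871; 100% = SEW2871 at its EC100 plus forskolin at EC80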
5HT1a antag: antagonists of human 5-HT1a serotonin receptor; P08908; CHO 5-HT1a Ga15 NFAT-bla reporter, antagonist mode; inhibition, % at 10 µM; 62,000 compounds, 0.68% hits; AID 612;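 active = inhibition above the mean of all tested compounds plus 3 SD, cut at about 43% in these data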;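 note: receptor stimulated by 5-CT agonist at 100 nM near EC80; beta-lactamase reporter measured by ratiometric fluorescence of a cleavable substrate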
HTR1E agonist: activates the human 5-HT1E serotonin receptor | activation, % at 6 µM | CHO 5-HT1E Ga15 NFAT-bla reporter, FRET; 0% DMSO wells, 100% control agonist wells | P28566 | AID 574 | 65,000 compounds, 0.69% hits;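 active = activation above a set limit, the screen-wide mean activation plus 3 SD, cut at about 8.5% in these data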;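 note: 100% = positive control agonist at 1 µM giving full maximal response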
Active calls of the source: *; . = not tested or not shown. Only some compounds are listed: those with a hit (about 3% of all), similar ones and a draw of the others.

SMILES	S1P3 ag	HTR1E antagonist	HTR1A agonist	S1P1 ag pot	5HT1a antag	HTR1E agonist
COc1ccc(NC(C)=O)c2nc(C)c(C)nc12	-1	30*	0	-6	5	0
CCOc1ccccc1OCC(O)CNC (stereo not given)	0	-1	0	17	-8	2
CN(C)c1ccc(NC(=O)CN2C(=O)CC(c3ccccc3)=Nc3ccccc32)cc1	0	-2	-1	4	15	2
Cc1ccc(-c2cc(C(=O)NCCCn3ccnc3)c3cc(Br)ccc3n2)o1	0	-3	3	-3	3	0
COC(=O)Cc1c(C)c2c(O)cc(C)cc2oc1=O	-1	-9	134*	0	-4	-1
CSc1ccccc1NS(=O)(=O)c1ccc2c(c1)OCCO2	-1	3	-3	-14	4	0
c1ccc(-c2cc3c(ccc4nonc43)nn2)cc1	-1	-6	-1	-26	-5	0
CCC(C)(C)NC(=O)C(c1ccc(F)cc1)N(Cc1ccco1)C(=O)CCC(=O)Nc1ccccn1 (stereo not given)	-1	-2	-3	5	32	0
Cc1ccc(OCc2ccoc2C(=O)O)cc1C	0	5	1	.	17	-1
O=C(CCc1nc(-c2ccccc2F)no1)Nc1ccc(Oc2ccccc2)cc1	-1	5	1	128*	11	0
COc1ccc(CC(=O)Nc2c3c(nn2-c2cccc(C)c2C)CS(=O)C3)cc1 (stereo not given)	1	0	1	2	0	19*
CCOc1ccccc1NC(=O)Cn1nnc(C(=O)NCc2ccco2)c1N	-1	73*	-2	6	34	-1
O=C(Nc1nc2ccccc2n1Cc1ccccc1)c1ccco1	-1	-7	-2	-2	60*	0
Cn1c(Cn2c(=O)sc3ccccc32)nnc1SCC(=O)N1CCCCCC1	0	-11	-1	-15	-17	1
Cc1ccc2nc(SCCC#N)nc(C)c2c1	0	-4	1	-18	2	0
Cc1c(C)c2c(C)[nH]nc2oc1=O	2	-2	0	8	-2	0
CCCn1c(SCC(=O)Nc2ccccc2C(=O)OCC)nc2c1c(=O)n(C)c(=O)n2C	0	-5	-1	-10	-1	0
COC(=O)c1cccc(NC(=O)CSc2nnc(COc3ccc(C#N)cc3)n2-c2ccccc2)c1	0	2	-3	5	30	1
O=S(=O)(NCc1ccccn1)c1cccc2nsnc12	-1	4	-2	-4	-12	0
CCOC(=O)c1c(NC(=O)c2nn(CC)cc2Br)c(C#N)nn1-c1ccccc1	-2	18	2	-25	4	0
OCCN1CCN(c2nc(-c3ccccc3)c3cc(Cl)ccc3n2)CC1	4.6*	6	18	-41	-20	7
CCCCNC(=O)CCn1nc(-c2ccccc2)ccc1=O	1	-12	-2	-5	-6	0
Cc1noc(C)c1CSc1nc2[nH]ncc2c(=O)n1-c1ccccc1	-1	52*	-1	.	37	0
O=C(CCCN1CCC(c2ccccc2)C1)c1ccc2c(c1)OCCO2 (stereo not given)	0	-1	6	-10	82*	8
N#Cc1nc(COc2ccc(F)cc2)oc1N1CCCC1	.	1	3	.	-4	2
SMILES	S1P3 ag	HTR1E antagonist	HTR1A agonist	S1P1 ag pot	5HT1a antag	HTR1E agonist
CN(C)c1ccc2c(c1)OC(N)=C(C#N)C2c1cccc(F)c1 (stereo not given)	-2	75*	-3	-9	10	1
Cn1nc(CC(=O)Nc2cccc3ncccc23)c2ccccc2c1=O	.	4	0	.	15	0
Cn1c(SCc2ccc(F)cc2)nnc1-c1cccs1	0	3	-3	-4	3	0
Cc1ccc(CN(C)C(=O)C2CCCN2C(=O)c2cccs2)o1 (stereo not given)	.	1	2	.	9	1
CC1=C(C(=O)OCc2ccc3c(c2)OCO3)C(c2ccc(F)cc2)NC(=O)N1 (stereo not given)	-1	29*	-3	94*	22	-2
CCCC(=O)c1ccc(N2CCN(C(=O)c3ccccc3Br)CC2)c(F)c1	-2	-5	4	98*	-1	1
Cc1ccc(-c2nnc(SCc3ccccc3F)o2)cc1	0	-1	0	93*	4	-1
NC(=O)CN1CCN(c2ccccc2F)CC1	-1	7	-3	-28	-3	0
CCC(=O)N1CCc2cc(S(=O)(=O)N3CCN(C(=O)c4ccco4)CC3)ccc21	.	4	0	.	-6	1
CCN(CC)c1ccc(C2Nc3cccc4cccc(c34)N2)c(O)c1	-1	32*	-7	2	.	-2
O=C(O)CCN1C(=O)NC2(CCCC2)C1=O	-1	0	-1	-7	-1	0
O=C1CN(C(=O)OCc2ccccc2)c2ccccc2N1	.	48*	-1	.	-15	0
CCN(CC)CCOC(=O)c1cccc(Br)c1	-1	1	0	18	14	11*
Cn1c(=O)c2c(nc(Oc3ccc4c(c3)OCO4)n2Cc2ccc(F)cc2)n(C)c1=O	-3	5	4	-3	.	-1
O=C(CCN1CCN(c2ccccc2F)CC1)Nc1ccc2c(c1)OCO2	0	0	8	-5	84*	0
S=C(c1ccc(-c2ccccc2Cl)o1)N1CCOCC1	-1	1	0	-11	-5	0
Cc1ccc(NC(=O)c2cc(-c3ccco3)on2)cc1C	-1	-4	-4	72*	8	0
CC(=O)Nc1ccccc1Sc1ccccc1	-1	32*	-2	-22	22	-1
Cc1ccc(Nc2nc(C)c(CCC(C)C)c(=O)[nH]2)cc1	-1	-3	-4	8	-9	1
COC(=O)c1cc(COC(=O)c2ccc(OC)c(S(=O)(=O)N3CCCC3)c2)oc1C	0	13	0	-17	1	0
O=C(NCCCn1ccnc1)c1ccco1	-1	-5	20*	4	-10	0
O=C(C1CCN(S(=O)(=O)N2CCC3(CC2)OCCO3)CC1)N1CCOCC1	.	6	-1	.	8	-2
CCCCOC(=O)Nc1ccc(S(=O)(=O)Nc2nc(C)cc(C)n2)cc1	-1	11	6	2	.	12*
